The values that follow come from PubChem BioAssay.

Each structure is given as a SMILES string. The source made the active and inactive calls.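 Rule for the calls, unless noted: active = Her2 level under about 52% in both replicate screens, with viability over 70% of control (limit read from the data); inconclusive = Her2 under the limit in one screen only, or viability under 70%; inactive = Her2 level above the set limit.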

Assay [1] in a line: Her2 expression decrease, cell viability multiplex – SKBR3 breast tumor cells, AlphaScreen, ATP viability, primary screen (AID 461).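 For Her2 level: lower value means less Her2 protein in the cells.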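 For viability: percent of carrier control wells set as 100% viability.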 The settings on record: SKBR3 Her2 protein level, 18-24 h, measured here: SKBR3 viability, ATP luminescence, at 10 µM.
In assay [2] the target is Receptor tyrosine-protein kinase erbB-2 (Homo sapiens) (UniProt P04626). Described as above. The settings on record: 18-24 h, at 10 µM, stronger effect = lower value.
Receptor tyrosine-protein kinase erbB-2 (Homo sapiens), sequence (P04626 whole entry, looked up): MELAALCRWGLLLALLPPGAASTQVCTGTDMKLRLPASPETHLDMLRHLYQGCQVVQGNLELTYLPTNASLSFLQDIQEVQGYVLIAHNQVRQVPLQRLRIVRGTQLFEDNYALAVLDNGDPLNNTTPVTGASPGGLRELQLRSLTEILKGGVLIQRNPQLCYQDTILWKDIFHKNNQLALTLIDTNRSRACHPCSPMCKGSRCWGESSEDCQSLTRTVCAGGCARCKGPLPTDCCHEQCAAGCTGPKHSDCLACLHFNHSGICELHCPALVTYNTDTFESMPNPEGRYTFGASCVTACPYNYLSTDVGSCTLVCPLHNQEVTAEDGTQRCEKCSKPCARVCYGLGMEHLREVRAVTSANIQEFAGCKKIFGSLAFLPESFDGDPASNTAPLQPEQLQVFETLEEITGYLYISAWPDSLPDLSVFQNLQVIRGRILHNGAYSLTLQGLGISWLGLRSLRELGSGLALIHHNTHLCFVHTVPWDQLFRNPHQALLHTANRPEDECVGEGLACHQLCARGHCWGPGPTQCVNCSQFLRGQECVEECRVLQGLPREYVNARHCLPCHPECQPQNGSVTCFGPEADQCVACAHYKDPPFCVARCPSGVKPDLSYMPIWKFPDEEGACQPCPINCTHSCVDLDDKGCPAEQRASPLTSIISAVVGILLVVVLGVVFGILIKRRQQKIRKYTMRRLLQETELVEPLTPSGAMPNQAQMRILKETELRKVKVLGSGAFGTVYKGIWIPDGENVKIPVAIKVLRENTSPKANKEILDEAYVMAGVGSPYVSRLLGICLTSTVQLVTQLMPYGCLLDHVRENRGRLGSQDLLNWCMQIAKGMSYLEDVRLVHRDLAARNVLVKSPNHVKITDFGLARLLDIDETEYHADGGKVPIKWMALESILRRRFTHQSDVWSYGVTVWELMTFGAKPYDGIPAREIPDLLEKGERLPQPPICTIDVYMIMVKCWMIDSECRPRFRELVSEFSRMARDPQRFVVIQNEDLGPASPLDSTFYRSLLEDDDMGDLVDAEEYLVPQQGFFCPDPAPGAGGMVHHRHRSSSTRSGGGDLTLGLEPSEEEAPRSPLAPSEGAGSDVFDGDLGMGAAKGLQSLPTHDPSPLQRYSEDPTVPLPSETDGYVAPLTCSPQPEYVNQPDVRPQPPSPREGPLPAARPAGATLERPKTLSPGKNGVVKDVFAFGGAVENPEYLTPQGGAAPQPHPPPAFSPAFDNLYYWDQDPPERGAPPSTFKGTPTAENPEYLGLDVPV
Assay [3] can be described thus: reduced viability of SK-BR-3 breast cancer cells – cell-based, 24 h, human, pilot screen (AID 572;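 active = viability at or below 10% of carrier control in both of two separate runs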;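 note: compound exposure lasted between 18 and 24 h rather than exactly 24 h; 100% = carrier-treated control wells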). The settings on record: SK-BR-3 viability, CellTiter-Glo luminescence, at 10 µM, stronger effect = lower value. A general note: In ATP-based viability assays light output follows the ATP content of the culture.
The nature of assay [4]: HUVEC growth inhibition – cell-based, human, primary screen (AID 575;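 active = viability at or below 30% in both replicate assays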;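 note: 100% = median of untreated cell wells with 0.1% DMSO on each plate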). The settings on record: HUVEC proliferation, CellTiter-Glo luminescence, 72 h; at 10 µM; stronger effect = lower value. In outline:
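Test system: primary human umbilical vein endothelial cells; medium: endothelial basal medium with 2% FBS plus growth supplements; dosing: 10 µM compound only; times: 72 h treatment at 37 °C; signal: CTG luminescence; read-out: % viability relative to median vehicle-well signal on each plate; control set: vehicle and MePR control wells; plate: 384-well, collagen-coated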

Assay [5] in a line: H69AR cell proliferation blockers – human, duplicate replicates, primary screen (AID 580;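 active = viability at or under a set limit in both replicates, limit being median viability minus 3 SD, cut at about 48% in these data, passing the limit was not always enough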;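 note: 100% = mean luminescence of untreated wells and 0% = no signal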). The settings on record: H69AR lung tumor cells viability, ATP luminescence, 72 h; at 10 µM; stronger effect = lower value.
Assay [6] is described as follows: MRP1 drug-resistance reversers in H69AR cells – cell-based, doxorubicin co-treatment, pilot screen (AID 601;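 active = viability loss from added drug above about 55%, and viability with drug at most 40%, in both replicates, limit read from the data, passing the limit was not always enough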). The settings on record: CellTiter-Glo, 72 h, at 10 µM; for differential viability (reversal): stronger effect = higher value.
The nature of assay [7]: yeast transport mutant growth inhibition pilot in 384-well plates, post-Golgi transport modulator project (AID 636; in the data active = inhibition above about 31%). The settings on record: absorbance 615 nm, about 18 h, stronger effect = higher value.
Assay [8] can be described thus: growth suppression of yeast trafficking mutant, preliminary HTS, modulators of trafficking downstream of Golgi apparatus project, 1536-format plate, OD 615 nm (AID 637; in the data active = inhibition above about 30%). The settings on record: yeast transport mutant growth, absorbance 615 nm, 18 h; stronger effect = higher value.
[9] abbreviates: H69AR cells + 2 uM doxorubicin, measured here: viability with 2 uM doxorubicin, stronger effect = lower value.
[10] abbreviates: H69AR cells, compound alone cytotoxicity.

As usually defined, the viability is a read-out of living cells in per cent, often relative to untreated cells. What is called inhibition is the drop in the measured response relative to a control, in per cent.

In the case of `COc1ccc(CC(=O)NCc2ccccc2)cc1S(=O)(=O)N1CCOCC1`, the viability in assay [1] was 110%; in assay [3], 110% (inactive); in assay [4] it was 93.5% (inactive); in assay [5], 89% (inactive); in assay [6] (setting [9]) it was 98.1%; in assay [6] (setting [10]) it was 89%. Moreover, in assay [2], the Her2 level is 106% (inactive). Besides, the differential viability (reversal) in assay [6] (H69AR cells + 2 uM doxorubicin) was -9.06% (inactive). The values for the inhibition in assay [7] and in assay [8] were -2.5% (inactive) and 5.82% (inactive), respectively.
As for `CC(=O)Nc1cccc(NC(=O)C2CCCN2C(=O)Nc2ccc(C)cc2)c1` (stereo not given), the viability in assay [1] was 89%; in assay [3], 89% (inactive); in assay [4], 99.9% (inactive); in assay [5], 100% (inactive); in assay [6] (setting [9]), 89.7%; in assay [6] (setting [10]), 100%. Moreover, in assay [2], the Her2 level was 93.5% (inactive). For the same molecule, in assay [6] (H69AR cells + 2 uM doxorubicin), the differential viability (reversal) is 10.7% (inactive). Also, the inhibition in assay [7] is -0.68% (inactive); in assay [8], -6.89% (inactive).
On to `COc1ccc(S(=O)(=O)Cc2ccc(C(=O)N3CCN(Cc4ccccc4)CC3)o2)cc1`, for which the viability in assay [1] was 86.5%; in assay [3], 86.5% (inactive); in assay [4], 95% (inactive); in assay [5] it was 84.9% (inactive); in assay [6] (setting [9]), 85.6%; in assay [6] (setting [10]), 84.9%. Besides, the Her2 level in assay [2] is 102% (inactive). Besides, the differential viability (reversal) in assay [6] (H69AR cells + 2 uM doxorubicin) is -0.78% (inactive). For the same molecule, the figures for the inhibition in assay [7] and in assay [8] were -1.41% (inactive) and 0.5% (inactive), respectively.
For the molecule `O=C(COC(=O)c1cc(S(=O)(=O)N2CCOCC2)ccc1O)NCC1CCCO1` (stereo not given), the viability was 91.5% in assay [1]; 91.5% (inactive) in assay [3]; 98.7% (inactive) in assay [4]; 91% (inactive) in assay [5]; 94.5% in assay [6] (setting [9]); 91% in assay [6] (setting [10]). Also, the Her2 level in assay [2] is 85.5% (inactive). In assay [6] (H69AR cells + 2 uM doxorubicin), the differential viability (reversal) is -3.47% (inactive). The inhibition in assay [7] is -6.4% (inactive); in assay [8] it was 8.36% (inactive).
For `Cc1ccc(CCNC(=O)C2CCN(S(=O)(=O)c3cccc4nsnc34)CC2)cc1`, the viability in assay [1] was 93.5%; in assay [3] it was 93.5% (inactive); in assay [4] it was 107% (inactive); in assay [5], 95.6% (inactive); in assay [6] (setting [9]), 99.2%; in assay [6] (setting [10]) it was 95.6%. Besides, the Her2 level in assay [2] is 108% (inactive). Also, the differential viability (reversal) in assay [6] (H69AR cells + 2 uM doxorubicin) was -3.61% (inactive). Also, the inhibition in assay [7] is 2.13% (inactive); in assay [8], 0.33% (inactive).
For the molecule `Cc1cc(C(=O)Cn2cncn2)c(C)n1CCc1ccc(F)cc1`, the viability was 64% in assay [1]; 64% (inactive) in assay [3]; 105% (inactive) in assay [4]; 89.2% (inactive) in assay [5]; 95% in assay [6] (setting [9]); 89.2% in assay [6] (setting [10]). In addition, in assay [2], the Her2 level was 80% (inactive). Also, the differential viability (reversal) in assay [6] (H69AR cells + 2 uM doxorubicin) was -5.71% (inactive). The inhibition was -5.41% (inactive) in assay [7] and 3.11% (inactive) in assay [8].
As for `Cc1cc2oc(C(=O)NC3CCS(=O)(=O)C3)c(C)c2cc1C` (stereo not given), the viability in assay [1] is 99.5%; in assay [3], 99.5% (inactive); in assay [4], 97.7% (inactive); in assay [5] it was 93.7% (inactive); in assay [6] (setting [9]) it was 71%; in assay [6] (setting [10]) it was 93.7%. Further, the Her2 level in assay [2] was 98% (inactive). Further, the differential viability (reversal) in assay [6] (H69AR cells + 2 uM doxorubicin) is 22.6% (inactive). Moreover, the figures for the inhibition in assay [7] and in assay [8] were 1.45% (inactive) and 1.48% (inactive), respectively.
As to `CC(=O)NCc1ccc(C(=O)CSc2nnc(-c3ccncc3)n2Cc2ccccc2)o1`, the viability in assay [1] was 99.5%; in assay [3], 99.5% (inactive); in assay [4], 97% (inactive); in assay [5] it was 97.1% (inactive); in assay [6] (setting [9]), 87.8%; in assay [6] (setting [10]) it was 97.1%. Besides, the Her2 level in assay [2] was 92.5% (inactive). In addition, the differential viability (reversal) in assay [6] (H69AR cells + 2 uM doxorubicin) was 9.33% (inactive). The inhibition in assay [7] is -5% (inactive); in assay [8], 10.3% (inactive).
In the case of `CCS(=O)(=O)N1CCC(C(=O)NC2CCCCC2)CC1`, the viability in assay [1] is 113%; in assay [3] it was 113% (inactive); in assay [4] it was 92.7% (inactive); in assay [5], 97.4% (inactive); in assay [6] (setting [9]) it was 86.1%; in assay [6] (setting [10]), 97.4%. In addition, in assay [2], the Her2 level was 99% (inactive). The differential viability (reversal) in assay [6] (H69AR cells + 2 uM doxorubicin) is 11.3% (inactive). The results for the inhibition in assay [7] and in assay [8] were 1.84% (inactive) and 3.28% (inactive), respectively.
Regarding `CN(C)CC(=O)N1c2ccccc2CCc2ccc(NC(=O)c3ccc(N)cc3)cc21`, the viability in assay [1] was 103%; in assay [3] it was 103% (inactive); in assay [4] it was 82.1% (inactive); in assay [5], 83.8% (inactive); in assay [6] (setting [9]), 88.7%; in assay [6] (setting [10]), 83.8%. For the same molecule, the Her2 level in assay [2] is 102% (inactive). Moreover, the differential viability (reversal) in assay [6] (H69AR cells + 2 uM doxorubicin) was -4.88% (inactive). In addition, the inhibition in assay [7] was -5.79% (inactive); in assay [8], 4.26% (inactive).
`CCn1c(SCC(=O)N2c3ccccc3CCc3ccccc32)nc2c1c(=O)n(C)c(=O)n2C`: the viability in assay [1] was 87.5%; in assay [3] it was 87.5% (inactive); in assay [4] it was 92.5% (inactive); in assay [5], 94.3% (inactive); in assay [6] (setting [9]), 95.8%; in assay [6] (setting [10]), 94.3%. Besides, in assay [2], the Her2 level was 107% (inactive). Besides, the differential viability (reversal) in assay [6] (H69AR cells + 2 uM doxorubicin) is -1.58% (inactive). Also, the inhibition in assay [7] is -1.51% (inactive); in assay [8] it was -6.98% (inactive).
`COc1ccccc1NC(=O)CC(NCc1ccccc1)C(=O)O` (stereo not given): the viability is 108% in assay [1]; 108% (inactive) in assay [3]; 110% (inactive) in assay [4]; 89.1% (inactive) in assay [5]; 91.2% in assay [6] (setting [9]); 89.1% in assay [6] (setting [10]). For the same molecule, in assay [2], the Her2 level is 80% (inactive). Besides, in assay [6] (H69AR cells + 2 uM doxorubicin), the differential viability (reversal) is -2.06% (inactive). Moreover, the values for the inhibition in assay [7] and in assay [8] were -7.43% (inactive) and -3% (inactive), respectively.
Consider `CCOC(=O)c1sc2nc3c(cc2c1N)COC(C)(C)C3`, for which the viability in assay [1] is 97%; in assay [3], 97% (inactive); in assay [4] it was 111% (inactive); in assay [5] it was 98.4% (inactive); in assay [6] (setting [9]), 94.5%; in assay [6] (setting [10]), 98.4%. For the same molecule, the Her2 level in assay [2] was 92% (inactive). The differential viability (reversal) in assay [6] (H69AR cells + 2 uM doxorubicin) was 3.91% (inactive). The inhibition in assay [7] is -6.4% (inactive); in assay [8], -3.23% (inactive).
With `CN(C)c1ccc(C=Nc2ccc(N(C)C)cc2)cc1`, the viability in assay [1] was 104%; in assay [3] it was 104% (inactive); in assay [4] it was 74.2% (inactive); in assay [5], 70.4% (inactive); in assay [6] (setting [9]), 78.1%; in assay [6] (setting [10]), 70.4%. Further, the Her2 level in assay [2] is 94% (inactive). The differential viability (reversal) in assay [6] (H69AR cells + 2 uM doxorubicin) was -7.71% (inactive). The inhibition in assay [7] was -6.22% (inactive); in assay [8], -6.23% (inactive).
